# According to ChEMBL document CHEMBL1123555, “1,2-Bis(sulfonyl)hydrazines. 3. Effects of structural modification on antineoplastic activity” (1987):
# Organism: Mus musculus
# Assay: Antitumor activity against L1210 leukemia cells in mice calculated as average change in body weight from onset to termination of therapy
# Format: functional
# Method in brief: (§1)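 Tumor-bearing mice in groups of five, dosed i.p. daily for 6 days from 24 h post-implantation with suspensions in Tween 80/isotonic saline at 10-150 mg/kg per day; vehicle controls run alongside. Mice weighed during the experiment. Average percent body-weight change from onset to termination of therapy was taken as the toxicity index, reported at the optimal-survival dose.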
row,Compound,Weight change [%]
1,CN(NS(=O)(=O)c1ccccc1)S(=O)(=O)c1ccccc1,-4.8
2,COc1ccc(S(=O)(=O)NN(C)S(=O)(=O)c2ccc(C)cc2)cc1,7.8
3,Cc1ccc(S(=O)(=O)N(C)NS(=O)(=O)c2ccc(Cl)cc2)cc1,3.7
4,CN(NS(C)(=O)=O)S(=O)(=O)Cc1ccccc1,6.7
5,CN(NS(=O)(=O)c1ccccc1)S(=O)(=O)c1ccc(Cl)cc1,6.8
6,CN(NS(C)(=O)=O)S(=O)(=O)c1ccc(Cl)cc1,5.3
7,Cc1ccc(S(=O)(=O)N(C)NS(=O)(=O)c2ccc3ccccc3c2)cc1,9.3

# Organism: Mus musculus
# Assay: Antitumor activity against L1210 leukemia cells in mice (activity expressed as average survival time of treated/control animals x 100)
# Format: functional
# Method in brief: (§2)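 Compound given ip as a fine suspension (homogenized in drops of 20% aqueous Tween 80, made to volume with isotonic saline) at 10-150 mg/kg per day, once daily for 6 consecutive days starting 24 h after implantation. Vehicle-injected tumor-bearing controls were included. Read-out was survival time; body-weight change over therapy was the toxicity indicator.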
row,Compound,T/C [%]
1,CN(NS(C)(=O)=O)S(=O)(=O)Cc1ccccc1,165
2,CN(NS(=O)(=O)c1ccccc1)S(=O)(=O)c1ccc(Cl)cc1,115

# Tested on: not listed separately
# Assay: Antitumor activity against mouse B16 melanoma cells, calculated as average change in body weight from onset to termination of therapy
# Format: functional
# Method in brief: as §1
row,Compound,Weight change [%]
1,CCS(=O)(=O)NN(C)S(=O)(=O)c1ccc(Cl)cc1,-0.1
2,CN(NS(=O)(=O)Cc1ccccc1)S(=O)(=O)Cc1ccccc1,-17.1
3,COc1ccc(S(=O)(=O)NN(C)S(=O)(=O)Cc2ccccc2)cc1,0.2
4,COc1ccc(S(=O)(=O)NN(C)S(=O)(=O)c2ccc(OC)cc2)cc1,-2.4
5,CN(NS(=O)(=O)c1ccc(Br)cc1)S(=O)(=O)c1ccccc1,-1.6
6,CN(NS(=O)(=O)c1ccc2ccccc2c1)S(=O)(=O)c1ccccc1,2.5
7,CN(NS(=O)(=O)Cc1ccccc1)S(=O)(=O)c1ccccc1,2.2
8,CN(NS(C)(=O)=O)S(=O)(=O)c1ccc(I)cc1,4
9,CN(NS(C)(=O)=O)S(=O)(=O)c1ccc2ccccc2c1,1.4
10,COc1ccc(S(=O)(=O)N(C)NS(=O)(=O)c2ccc3ccccc3c2)cc1,-0.1
11,Cc1ccc(S(=O)(=O)NN(C)S(=O)(=O)c2ccc(I)cc2)cc1,1.4
12,CN(NS(=O)(=O)/C=C/c1ccccc1)S(=O)(=O)c1ccc(Cl)cc1,1.1
13,CN(NS(=O)(=O)c1ccccc1)S(=O)(=O)c1ccccc1,-2.3
14,COc1ccc(S(=O)(=O)NN(C)S(=O)(=O)c2ccc(C)cc2)cc1,9.1
15,Cc1ccc(S(=O)(=O)N(C)NS(=O)(=O)c2ccc([N+](=O)[O-])cc2)cc1,1.4
16,Cc1ccc(S(=O)(=O)N(C)NS(=O)(=O)c2ccc(Cl)cc2)cc1,2.9
17,CN(NS(C)(=O)=O)S(=O)(=O)Cc1ccccc1,1.9
18,CN(NS(=O)(=O)c1ccccc1)S(=O)(=O)c1ccc(Cl)cc1,2.3
19,CN(NS(C)(=O)=O)S(=O)(=O)c1ccc(Cl)cc1,-1.4
20,CCS(=O)(=O)NN(C)S(=O)(=O)c1ccc(I)cc1,5.2

# Tested on: L1210
# Assay: Antitumor activity against L1210 leukemia cells in mice, activity is expressed as optimal effective dose.
# Format: functional, Mus musculus
# Method in brief: (§3)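 Transplanted tumor in mice, given i.p. once daily for 6 consecutive days starting 24 h after implantation. Doses span 10-150 mg/kg per day as fine suspensions homogenized in a few drops of 20% aqueous Tween 80 and made up with isotonic saline. Groups of five; vehicle-injected tumor-bearing controls. %T/C = mean survival time treated/control × 100. Value is the daily dose giving maximum %T/C.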
row,Compound,Dose [mg/kg]
1,COc1ccc(S(=O)(=O)NN(C)S(=O)(=O)c2ccc(OC)cc2)cc1,50
2,CN(NS(=O)(=O)c1ccccc1)S(=O)(=O)c1ccccc1,50
3,COc1ccc(S(=O)(=O)NN(C)S(=O)(=O)c2ccc(C)cc2)cc1,100
4,Cc1ccc(S(=O)(=O)N(C)NS(=O)(=O)c2ccc(Cl)cc2)cc1,50
5,CN(NS(C)(=O)=O)S(=O)(=O)Cc1ccccc1,20
6,CN(NS(=O)(=O)c1ccccc1)S(=O)(=O)c1ccc(Cl)cc1,50
7,CN(NS(C)(=O)=O)S(=O)(=O)c1ccc(Cl)cc1,20
8,Cc1ccc(S(=O)(=O)N(C)NS(=O)(=O)c2ccc3ccccc3c2)cc1,75

# Organism: Mus musculus
# Assay: Antitumor activity against B16 melanoma cells in mice. Activity is expressed as optimal effective dose.
# Format: functional
# Method in brief: as §3
row,Compound,Dose [mg/kg]
1,CCS(=O)(=O)NN(C)S(=O)(=O)c1ccc(Cl)cc1,10
2,CN(NS(=O)(=O)Cc1ccccc1)S(=O)(=O)Cc1ccccc1,150
3,COc1ccc(S(=O)(=O)NN(C)S(=O)(=O)Cc2ccccc2)cc1,150
4,COc1ccc(S(=O)(=O)NN(C)S(=O)(=O)c2ccc(OC)cc2)cc1,100
5,CN(NS(=O)(=O)c1ccc(Br)cc1)S(=O)(=O)c1ccccc1,50
6,CN(NS(=O)(=O)c1ccc2ccccc2c1)S(=O)(=O)c1ccccc1,50
7,CN(NS(=O)(=O)Cc1ccccc1)S(=O)(=O)c1ccccc1,100
8,CN(NS(C)(=O)=O)S(=O)(=O)c1ccc(I)cc1,40
9,CN(NS(C)(=O)=O)S(=O)(=O)c1ccc2ccccc2c1,20
10,COc1ccc(S(=O)(=O)N(C)NS(=O)(=O)c2ccc3ccccc3c2)cc1,100
11,Cc1ccc(S(=O)(=O)NN(C)S(=O)(=O)c2ccc(I)cc2)cc1,50
12,CN(NS(=O)(=O)/C=C/c1ccccc1)S(=O)(=O)c1ccc(Cl)cc1,50
13,CN(NS(=O)(=O)c1ccccc1)S(=O)(=O)c1ccccc1,100
14,COc1ccc(S(=O)(=O)NN(C)S(=O)(=O)c2ccc(C)cc2)cc1,100
15,Cc1ccc(S(=O)(=O)N(C)NS(=O)(=O)c2ccc([N+](=O)[O-])cc2)cc1,100
16,Cc1ccc(S(=O)(=O)N(C)NS(=O)(=O)c2ccc(Cl)cc2)cc1,50
17,CN(NS(C)(=O)=O)S(=O)(=O)Cc1ccccc1,30
18,CN(NS(=O)(=O)c1ccccc1)S(=O)(=O)c1ccc(Cl)cc1,50
19,CN(NS(C)(=O)=O)S(=O)(=O)c1ccc(Cl)cc1,20
20,CCS(=O)(=O)NN(C)S(=O)(=O)c1ccc(I)cc1,30

# Tested on: not listed separately
# Assay: Antitumor activity against B16 melanoma cells in mice, activity is expressed as average survival time of treated/control animals x 100.
# Format: functional, Mus musculus
# Method in brief: as §2
row,Compound,T/C [%]
1,COc1ccc(S(=O)(=O)NN(C)S(=O)(=O)c2ccc(OC)cc2)cc1,191
2,CN(NS(=O)(=O)Cc1ccccc1)S(=O)(=O)c1ccccc1,186
3,CN(NS(C)(=O)=O)S(=O)(=O)c1ccc2ccccc2c1,193
4,CN(NS(=O)(=O)c1ccccc1)S(=O)(=O)c1ccccc1,175
5,COc1ccc(S(=O)(=O)NN(C)S(=O)(=O)c2ccc(C)cc2)cc1,200
6,CCS(=O)(=O)NN(C)S(=O)(=O)c1ccc(I)cc1,177
